In brackets after ≈: the same amount, converted by molar mass.

As a reminder, the MIC is the lowest concentration that inhibits growth of the organism.

The subject of the assay is Trichophyton mentagrophytes. Nature of the assay: Antifungal activity against Trichophyton mentagrophytes ATCC 9533. Format: functional. In a few lines:
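Microbial assay against Trichophyton mentagrophytes ATCC 9533. Compounds were tested at concentrations from 10 μg/mL to 10 ng/mL.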
Regarding `CCCC[C@H]1[C@@H]2C[C@@]3(CC[C@H](C)[C@H](C[C@@H](C)O)O3)O[C@H]1CC[C@@H](CC)/C=C/C=C/CC[C@@H](O)[C@@H](C)[C@@H](O)C[C@@H](OC)C[C@@H](O)[C@H](C)[C@H](O)[C@@H](C)/C=C/C(=O)O2`, the minimal inhibitory concentration (MIC) was determined as 3 µg/mL (≈ 3.85 µM).

`CC[C@@H](O)C[C@@H]1O[C@@]2(CC[C@@H]1C)C[C@@H]1OC(=O)/C=C/[C@H](C)[C@@H](O)[C@@H](C)[C@H](O)C[C@H](OC)C[C@H](O)[C@H](C)[C@H](O)CC/C=C/C=C/[C@H](CC)CC[C@H](O2)[C@H]1CCC(C)O` (stereo not given in full): the minimal inhibitory concentration (MIC) came out at 1 µg/mL (≈ 1.24 µM).

Compound `CC[C@H]1/C=C/C=C/CC[C@@H](O)[C@@H](C)[C@@H](O)C[C@@H](OC)C[C@@H](O)[C@H](C)[C@H](O)[C@@H](C)/C=C/C(=O)O[C@H]2C[C@@]3(CC[C@H](C)[C@H](C[C@@H](C)O)O3)O[C@@H](CC1)[C@H]2CCC(C)O` (stereo not given in full) came in with a minimum inhibitory concentration (MIC) of 3 µg/mL (≈ 3.77 µM). Against the preceding compound, the MIC is about 3-fold higher.

`CC[C@H]1/C=C/C=C/CC[C@@H](O)[C@@H](C)[C@@H](O)C[C@@H](OC)C[C@@H](O)[C@H](C)[C@H](O)[C@@H](C)/C=C/C(=O)O[C@H]2C[C@@]3(CC[C@H](C)[C@H](C[C@@H](C)O)O3)O[C@@H](CC1)[C@H]2CC` came in with a minimal inhibitory concentration (MIC) of 1 µg/mL (≈ 1.33 µM). Against the preceding compound, the MIC is about 3-fold lower.

`CCC[C@H]1[C@@H]2C[C@@]3(CC[C@H](C)[C@H](C[C@@H](C)O)O3)O[C@H]1CC[C@@H](CC)/C=C/C=C/CC[C@@H](O)[C@@H](C)[C@@H](O)C[C@@H](OC)C[C@@H](O)[C@H](C)[C@H](O)[C@@H](C)/C=C/C(=O)O2` registered an MIC of 3 µg/mL (≈ 3.92 µM).

`CC[C@@H](O)C[C@@H]1O[C@@]2(CC[C@@H]1C)C[C@@H]1OC(=O)/C=C/[C@H](C)[C@@H](O)[C@@H](C)[C@H](O)C[C@H](OC)C[C@H](O)[C@H](C)[C@H](O)CC/C=C/C=C/[C@H](CC)CC[C@H](O2)[C@H]1CCCO`: the minimal inhibitory concentration (MIC) was 1 µg/mL (≈ 1.26 µM). This MIC is about 3-fold lower than that of the compound before.

`CC[C@@H]1/C=C/C=C/C[C@H](C)[C@H](O)[C@](C)(O)C(=O)[C@H](C)[C@@H](O)[C@H](C)C(=O)[C@H](C)[C@@H](O)[C@H](C)/C=C/C(=O)O[C@H]2[C@@H](C)[C@@H](CC1)O[C@@]1(CC[C@@H](C)[C@@H](C[C@H](C)O)O1)[C@@H]2C` [OLIGOMYCIN A]: the lowest concentration to inhibit growth (MIC) was 10 µg/mL (≈ 12.6 µM).

`CC[C@H]1/C=C/C=C/CC[C@@H](O)[C@@H](C)[C@@H](O)C[C@@H](OC)C[C@@H](O)[C@H](C)[C@H](O)[C@@H](C)/C=C/C(=O)O[C@H]2C[C@@]3(CC[C@H](C)[C@H](C[C@@H](C)O)O3)O[C@@H](CC1)[C@H]2CCCO` [NEOMACLAFUNGIN A] yielded an MIC of 3 µg/mL (≈ 3.84 µM).

Compound `CCCCC[C@H]1[C@@H]2C[C@@]3(CC[C@H](C)[C@H](C[C@@H](C)O)O3)O[C@H]1CC[C@@H](CC)/C=C/C=C/CC[C@@H](O)[C@@H](C)[C@@H](O)C[C@@H](OC)C[C@@H](O)[C@H](C)[C@H](O)[C@@H](C)/C=C/C(=O)O2` displayed a minimum inhibitory concentration (MIC) of 3 µg/mL (≈ 3.78 µM).

Compound `CCC[C@H]1[C@@H]2C[C@@]3(CC[C@H](C)[C@H](C[C@H](O)CC)O3)O[C@H]1CC[C@@H](CC)/C=C/C=C/CC[C@@H](O)[C@@H](C)[C@@H](O)C[C@@H](OC)C[C@@H](O)[C@H](C)[C@H](O)[C@@H](C)/C=C/C(=O)O2` had a minimal inhibitory concentration (MIC) of 3 µg/mL (≈ 3.85 µM).

Values taken from ChEMBL document CHEMBL2163187, “Neomaclafungins A-I: oligomycin-class macrolides from a marine-derived actinomycete” (2012).
